Data taken from ChEMBL document CHEMBL3632558, “Synthesis, antimycobacterial and antibacterial activity of l-[(1R,2S)-2-fluorocyclopropyl]naphthyridone derivatives containing an oxime-functionalized pyrrolidine moiety” (2015).
≈ marks a conversion by molar mass, not a printed value.

Legend:
Format in all cases: functional
[1] = tested on: Staphylococcus aureus; assay: Antibacterial activity against methicillin-sensitive Staphylococcus aureus 14-4 after 18 to 24 hrs
Outline: (§1)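 MIC by standard NCCLS reference procedure (M100-S11); lowest concentration of compound inhibiting visible bacterial growth after incubation at 35 °C for 18–24 h, read as complete inhibition of growth. Ciprofloxacin, levofloxacin and moxifloxacin run alongside as reference agents.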

[2] = tested on: Pseudomonas aeruginosa; assay: Antibacterial activity against Pseudomonas aeruginosa 14-14 after 18 to 24 hrs; outline: as §1
[3] = tested on: Escherichia coli; assay: Antibacterial activity against ESBL-positive Escherichia coli 14-1 after 18 to 24 hrs; outline: as §1
[4] = tested on: Staphylococcus aureus; assay: Antibacterial activity against methicillin-resistant Staphylococcus aureus 14-4 after 18 to 24 hrs
[5] = tested on: Klebsiella pneumoniae; assay: Antibacterial activity against ESBL-positive Klebsiella pneumoniae 14-19 after 18 to 24 hrs; outline: as §1
[6] = tested on: Escherichia coli; assay: Antibacterial activity against Escherichia coli ATCC 25922 after 18 to 24 hrs; outline: as §1
[7] = tested on: Enterococcus faecium; assay: Antibacterial activity against Enterococcus faecium 14-5 after 18 to 24 hrs; outline: as §1
[8] = tested on: Klebsiella pneumoniae; assay: Antibacterial activity against Klebsiella pneumoniae 14-1 after 18 to 24 hrs; outline: as §1
[9] = tested on: Klebsiella pneumoniae; assay: Antibacterial activity against Klebsiella pneumoniae 14-2 after 18 to 24 hrs; outline: as §1
[10] = tested on: Staphylococcus aureus; assay: Antibacterial activity against methicillin-sensitive Staphylococcus aureus 14-1 after 18 to 24 hrs; outline: as §1
[11] = tested on: Escherichia coli; assay: Antibacterial activity against Escherichia coli 14-1 after 18 to 24 hrs; outline: as §1
[12] = tested on: Enterococcus faecium; assay: Antibacterial activity against Enterococcus faecium 14-6 after 18 to 24 hrs; outline: as §1
[13] = tested on: Staphylococcus epidermidis; assay: Antibacterial activity against methicillin-resistant Staphylococcus epidermidis 14-22 after 18 to 24 hrs
[14] = tested on: Enterococcus faecalis; assay: Antibacterial activity against Enterococcus faecalis 14-2 after 18 to 24 hrs; outline: as §1
[15] = tested on: Klebsiella pneumoniae; assay: Antibacterial activity against Klebsiella pneumoniae 14-4 after 18 to 24 hrs; outline: as §1
[16] = tested on: Staphylococcus epidermidis; assay: Antibacterial activity against methicillin-resistant Staphylococcus epidermidis 14-21 after 18 to 24 hrs
[17] = tested on: Pseudomonas aeruginosa; assay: Antibacterial activity against Pseudomonas aeruginosa 14-15 after 18 to 24 hrs; outline: as §1
[18] = tested on: Staphylococcus epidermidis; assay: Antibacterial activity against methicillin-resistant Staphylococcus epidermidis 14-37 after 18 to 24 hrs
[19] = tested on: Enterococcus faecium; assay: Antibacterial activity against Enterococcus faecium 14-2 after 18 to 24 hrs; outline: as §1
[20] = tested on: Staphylococcus epidermidis; assay: Antibacterial activity against methicillin-sensitive Staphylococcus epidermidis 14-2 after 18 to 24 hrs; outline: as §1
[21] = tested on: Staphylococcus aureus; assay: Antibacterial activity against Staphylococcus aureus CMCC 26003 after 18 to 24 hrs; outline: as §1
[22] = tested on: Escherichia coli; assay: Antibacterial activity against ESBL-positive Escherichia coli 14-2 after 18 to 24 hrs; outline: as §1
[23] = tested on: Enterococcus faecalis; assay: Antibacterial activity against Enterococcus faecalis 14-1 after 18 to 24 hrs; outline: as §1
[24] = tested on: Staphylococcus aureus; assay: Antibacterial activity against methicillin-sensitive Staphylococcus aureus 14-2 after 18 to 24 hrs; outline: as §1
[25] = tested on: Pseudomonas aeruginosa; assay: Antibacterial activity against Pseudomonas aeruginosa 14-9 after 18 to 24 hrs; outline: as §1
[26] = tested on: Klebsiella pneumoniae; assay: Antibacterial activity against Klebsiella pneumoniae 14-3 after 18 to 24 hrs; outline: as §1
[27] = tested on: Mycobacterium tuberculosis; assay: Antimycobacterial activity against Mycobacterium tuberculosis H37Rv ATCC 27294 by alamar blue assay
Outline: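 Microplate Alamar Blue Assay; MIC is the lowest concentration giving ≥90% reduction in fluorescence relative to the mean of replicate bacterium-only controls. MDR strain 6133 is resistant to isoniazid and rifampicin.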

[28] = tested on: Staphylococcus epidermidis; assay: Antibacterial activity against methicillin-resistant Staphylococcus epidermidis 14-39 after 18 to 24 hrs
[29] = tested on: Pseudomonas aeruginosa; assay: Antibacterial activity against Pseudomonas aeruginosa ATCC 27853 after 18 to 24 hrs; outline: as §1
[30] = tested on: Pseudomonas aeruginosa; assay: Antibacterial activity against Pseudomonas aeruginosa 14-16 after 18 to 24 hrs; outline: as §1
[31] = tested on: Escherichia coli; assay: Antibacterial activity against Escherichia coli 14-2 after 18 to 24 hrs; outline: as §1
[32] = tested on: Staphylococcus aureus; assay: Antibacterial activity against methicillin-resistant Staphylococcus aureus 14-5 after 18 to 24 hrs
[33] = tested on: Klebsiella pneumoniae; assay: Antibacterial activity against ESBL-positive Klebsiella pneumoniae 14-17 after 18 to 24 hrs; outline: as §1
[34] = tested on: Streptococcus pneumoniae; assay: Antibacterial activity against Streptococcus pneumoniae ATCC 19615 after 18 to 24 hrs; outline: as §1
[35] = tested on: Klebsiella pneumoniae; assay: Antibacterial activity against ESBL-positive Klebsiella pneumoniae 14-18 after 18 to 24 hrs; outline: as §1
[36] = tested on: Enterococcus faecium; assay: Antibacterial activity against Enterococcus faecium 14-1 after 18 to 24 hrs; outline: as §1
[37] = tested on: Pseudomonas aeruginosa; assay: Antibacterial activity against Pseudomonas aeruginosa 14-19 after 18 to 24 hrs; outline: as §1
[38] = tested on: Staphylococcus aureus; assay: Antibacterial activity against methicillin-sensitive Staphylococcus aureus 14-3 after 18 to 24 hrs; outline: as §1

Row | SMILES | MIC [1] | MIC [2] | MIC [3] | MIC [4] | MIC [5] | MIC [6] | MIC [7] | MIC [8] | MIC [9] | MIC [10] | MIC [11] | MIC [12] | MIC [13] | MIC [14] | MIC [15] | MIC [16] | MIC [17] | MIC [18] | MIC [19] | MIC [20] | further results
1 | NCC1CN(c2nc3c(cc2F)c(=O)c(C(=O)O)cn3[C@@H]2C[C@@H]2F)C/C1=N\OCc1ccc(OC(F)(F)F)cc1 (stereo partly specified) | 0.06 µg/mL (≈ 0.106 µM) | 32 µg/mL (≈ 56.4 µM) | 8 µg/mL (≈ 14.1 µM) | 16 µg/mL (≈ 28.2 µM) | 128 µg/mL (≈ 226 µM) | 2 µg/mL (≈ 3.52 µM) | 8 µg/mL (≈ 14.1 µM) | 128 µg/mL (≈ 226 µM) | 128 µg/mL (≈ 226 µM) | 4 µg/mL (≈ 7.05 µM) | 128 µg/mL (≈ 226 µM) | 4 µg/mL (≈ 7.05 µM) | 8 µg/mL (≈ 14.1 µM) | 0.5 µg/mL (≈ 0.881 µM) | 128 µg/mL (≈ 226 µM) | 8 µg/mL (≈ 14.1 µM) | 32 µg/mL (≈ 56.4 µM) | 8 µg/mL (≈ 14.1 µM) | 4 µg/mL (≈ 7.05 µM) | 16 µg/mL (≈ 28.2 µM) | MIC [21]: < 8 ng/mL; MIC [22]: 128 µg/mL (≈ 226 µM); MIC [23]: 32 µg/mL (≈ 56.4 µM); MIC [24]: 0.03 µg/mL (≈ 0.0529 µM); MIC [25]: 16 µg/mL (≈ 28.2 µM); MIC [26]: 128 µg/mL (≈ 226 µM); MIC90 [27]: 0.987 µg/mL (≈ 1.74 µM); MIC [28]: 8 µg/mL (≈ 14.1 µM); MIC [29]: 16 µg/mL (≈ 28.2 µM); MIC [30]: 32 µg/mL (≈ 56.4 µM); MIC [31]: 128 µg/mL (≈ 226 µM); MIC [32]: 4 µg/mL (≈ 7.05 µM); MIC [33]: 32 µg/mL (≈ 56.4 µM); MIC [34]: 0.015 µg/mL (≈ 0.0264 µM); MIC [35]: 32 µg/mL (≈ 56.4 µM); MIC [36]: 4 µg/mL (≈ 7.05 µM); MIC [37]: 16 µg/mL (≈ 28.2 µM); MIC [38]: 0.015 µg/mL (≈ 0.0264 µM)
2 | Cc1ccc(CO/N=C2\CN(c3nc4c(cc3F)c(=O)c(C(=O)O)cn4[C@@H]3C[C@@H]3F)CC2CN)cc1 (stereo partly specified) | 0.015 µg/mL (≈ 0.0302 µM) | 8 µg/mL (≈ 16.1 µM) | 2 µg/mL (≈ 4.02 µM) | 8 µg/mL (≈ 16.1 µM) | 128 µg/mL (≈ 257 µM) | < 0.008 µg/mL | 8 µg/mL (≈ 16.1 µM) | 64 µg/mL (≈ 129 µM) | 128 µg/mL (≈ 257 µM) | 2 µg/mL (≈ 4.02 µM) | 16 µg/mL (≈ 32.2 µM) | 4 µg/mL (≈ 8.04 µM) | 2 µg/mL (≈ 4.02 µM) | < 0.008 µg/mL | 128 µg/mL (≈ 257 µM) | 4 µg/mL (≈ 8.04 µM) | 8 µg/mL (≈ 16.1 µM) | 8 µg/mL (≈ 16.1 µM) | 0.5 µg/mL (≈ 1.01 µM) | 8 µg/mL (≈ 16.1 µM) | MIC [21]: < 8 ng/mL; MIC [22]: 64 µg/mL (≈ 129 µM); MIC [23]: 32 µg/mL (≈ 64.3 µM); MIC [24]: < 0.008 µg/mL; MIC [25]: 8 µg/mL (≈ 16.1 µM); MIC [26]: 64 µg/mL (≈ 129 µM); MIC90 [27]: < 0.25 µg/mL; MIC [28]: 16 µg/mL (≈ 32.2 µM); MIC [29]: 4 µg/mL (≈ 8.04 µM); MIC [30]: 8 µg/mL (≈ 16.1 µM); MIC [31]: 32 µg/mL (≈ 64.3 µM); MIC [32]: 4 µg/mL (≈ 8.04 µM); MIC [33]: 8 µg/mL (≈ 16.1 µM); MIC [34]: < 0.008 µg/mL; MIC [35]: 8 µg/mL (≈ 16.1 µM); MIC [36]: 0.5 µg/mL (≈ 1.01 µM); MIC [37]: 8 µg/mL (≈ 16.1 µM); MIC [38]: < 0.008 µg/mL
